High-throughput results: PubChem, The Scripps Research Institute Molecular Screening Center
CHO parental Ca – counter-screen: ATP calcium response change in parental CHO cells. parental CHO-K1, ATP-induced calcium, Fluo-8 fluorescence. inhibition, % at 5.6 µM. actives 0.63% (n = 330,000). AID 463079;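 active = inhibition above that plate's mean sample inhibition plus 3 SD, cut at about 26% in these data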;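 also: 0% = ATP-challenged DMSO wells and 100% = DMSO wells without ATP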
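material = parental CHO cells | also added = ATP as calcium-mobilizing challenge | dosing = single point at 5.6 µM | detection = intracellular calcium via Fluo-8 no-wash fluorescent dye | read-out = % inhibition | benchmarks = low control ATP plus DMSO, high control DMSO only | repeats = one well per compound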
GPR7 antag – blocks human GPR7 receptor signaling | actives 1.1% (n = 290,000) | AID 1861 | inhibition, % at 4.4 µM | GPR7-expressing cells, fluorescence antagonist assay; in the data active = inhibition above about 16%, passing the limit was not always enough;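 also: cells stimulated with the agonist NPW; 0% = agonist with vehicle and 100% = vehicle without agonist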
TAAR1 antag – antagonists of human TAAR1; Q96RJ0; CHO RD-HGA16 TAAR1, Fluo-8 calcium fluorescence, antagonist; inhibition, % at 3 µM; actives 1.5% (n = 360,000); AID 624466;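 active = inhibition above a per-plate cutoff, the mean inhibition of test compounds on that plate plus 3 SD, cut at about 49% in these data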;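 also: 0% = DMSO plus EC80 beta-PEA response and 100% = DMSO alone without agonist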
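test system = CHO RD-HGA16 cells bearing hTAAR1 | replication = singlicate | controls = DMSO-only wells and EC80 β-PEA-stimulated wells | reagent = EC80 β-phenethylamine stimulus | read-out basis = percent inhibition of PEA-evoked calcium signal, max/basal emission ratio | schedule = seeding 17-24 h prior, 75-min 37 °C, 30-min RT dye loading | signal = kinetic Fluo-8 calcium fluorescence measurement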
TAAR1 ag – agonists of human TAAR1 | Q96RJ0 | CHO RD-HGA16 TAAR1, Fluo-8 calcium fluorescence; vehicle wells 0%, saturating PEA agonist 100% | activation, % at 3 µM | actives 0.99% (n = 360,000);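 active = activation above the mean activation of all test compounds in the run plus 3 SD, cut at about 38% in these data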
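Signal – calcium-sensitive Fluo-8 signal, excitation 470-495, emission 515-575 nm · System – RD-HGA16 (CHO) cells co-expressing Gα16 and hTAAR1 · Incubation – 17-24 h seeding, 75 min 37 °C dye, 30 min RT · Compound dosing – 3 µM single concentration · Repeats – no replicates (n 1)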
OX1R antag-1 – blocks the human orexin 1 receptor. O43613. actives 1.8% (n = 330,000). inhibition, % at 6.6 µM. OX1R-expressing cells, FRET antagonist read-out; in the data active = inhibition mostly above about 38%, no sharp cut-off; inactive = mostly below about 40%;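 also: 0% = agonist challenge alone and 100% = reference antagonist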
Target sequence (O43613 whole entry, looked up): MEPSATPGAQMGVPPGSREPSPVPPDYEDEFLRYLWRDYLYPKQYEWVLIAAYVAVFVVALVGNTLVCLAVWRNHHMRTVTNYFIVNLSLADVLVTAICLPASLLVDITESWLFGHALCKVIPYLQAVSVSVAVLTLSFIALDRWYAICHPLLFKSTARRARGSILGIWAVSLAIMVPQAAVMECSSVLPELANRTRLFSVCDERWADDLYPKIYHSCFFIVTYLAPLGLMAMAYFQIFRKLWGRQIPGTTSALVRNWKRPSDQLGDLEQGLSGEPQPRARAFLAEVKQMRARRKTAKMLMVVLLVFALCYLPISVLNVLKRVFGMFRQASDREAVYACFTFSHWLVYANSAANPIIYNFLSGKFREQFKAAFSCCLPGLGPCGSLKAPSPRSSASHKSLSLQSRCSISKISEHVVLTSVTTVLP
OX1R antag-2 – blocks the human orexin 1 receptor | actives 0.43% (n = 330,000) | inhibition, % at 5 µM | O43613 | AID 434989 | CHO/OX1R cells, Fluo-8 calcium fluorescence, orexin A;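 active = inhibition above its plate's threshold, mean inhibition of all tested compounds on the plate plus 3 SD, cut at about 37% in these data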;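 also: 0% = orexin A challenge wells and 100% = SB-334867-A antagonist wells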
GPR7 antag conf – human GPR7 antagonism, confirmation assay; shares compounds with GPR7 antag; GPR7-expressing cells, calcium fluorescence antagonist mode; inhibition, % at 4.4 µM; actives 52% (n = 2,400); AID 1952; in the data active = inhibition above about 24%;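 also: stimulated with the GPR7 agonist NPW; 0% = agonist plus vehicle and 100% = vehicle alone without agonist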
MCHR1 antag – counter-screen for GPR7 antagonists: antagonists of human MCHR1; AID 2148; MCHR1-expressing cells, fluorescence antagonist assay; inhibition, % at 4.4 µM; shares compounds with GPR7 antag; actives 62% (n = 2,400); in the data active = inhibition above about 22%;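 also: 0% = vehicle with agonist and 100% = vehicle without agonist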
An asterisk follows results filed as active; · = not tested or not shown. A selection: hits, their analogues and other compounds. The true share with any hit is near 4.6%.

SMILES	CHO parental Ca	GPR7 antag	TAAR1 antag	TAAR1 ag	OX1R antag-1	OX1R antag-2	GPR7 antag conf	MCHR1 antag
Cc1ccc(CN2CN(S(=O)(=O)c3cccs3)c3nc4ccccc4nc32)cc1	-16	-3	7	0	18	-18	·	·
CSc1nsc(SC)c1C(=O)N1CCN(S(=O)(=O)c2ccc(C)cc2)C1C(C)C (configuration not stated)	-24	27*	49*	9	31	-17	17	46*
COc1ccc(C2CC2/C(=N/O)c2ccccn2)cc1 (configuration not stated)	-14	28*	26	-1	22	7	26*	18
O=C(NC1CCCCC1)C(c1ccccc1F)N(Cc1ccco1)C(=O)Cn1nnc2ccccc21 (configuration not stated)	-31	29*	3	5	21	-27	43*	31*
O=C(NCCN1CCOCC1)c1ccccc1N1C(=O)[C@@H]2Cc3c([nH]c4ccccc34)C(c3ccccc3)N2C1=O (some centres not stated)	-14	6	38	7	1	-22	·	·
CCCCn1c(N)c(N(CC(C)C)C(=O)CC(NC(=O)c2ccccc2)c2ccccc2)c(=O)[nH]c1=O (configuration not stated)	-13	·	-17	4	12	-16	·	·
COc1ccc(Cl)cc1NC(=O)CN(C)C(=O)Cn1c(=O)oc2ccccc21	3	·	-4	4	35	-26	·	·
O=C(CSc1nc(-c2ccccc2)nn1C(=O)c1ccccc1)Nc1cccc([N+](=O)[O-])c1	8	15	20	4	22	2	·	·
Cc1ccc(-c2cccc(C3CC=CC4C3C(=O)N(Cc3ccccc3)C4c3cc(C)ccc3F)c2)cc1 (configuration not stated)	-21	·	5	3	29	-20	·	·
COCCn1c(SCC(=O)N(C)c2ccccc2)nc2c([nH]c3ccccc32)c1=O	-28	31*	28	5	24	-16	-19	-2
CCOc1ccc(-n2c(-c3ccccc3)c[n+]3c2CCCCC3)cc1	3	29*	5	-1	6	0	47*	45*
CCC(=O)N1CCc2cc(Br)cc(S(=O)(=O)N(C)c3ccc(OC)cc3)c21	6	38*	35	7	14	3	24	54*
Cc1ccc(-n2cccn2)c(CN2CCC(CO)(CCc3ccccc3)CC2)c1	·	21*	-7	4	·	·	32*	28*
COc1cccc(CN2CCC(N(CCc3ccccc3)Cc3ccccc3)CC2)c1OC	-19	23*	5	4	5	-33	35*	40*
COc1cc(/C=N/NS(=O)(=O)c2ccc(C)c([N+](=O)[O-])c2)ccc1O	3	-10	-27	1	16	-2	·	·
CCCc1cc(=O)oc2cc(OCC(=O)N3CCC(C(N)=O)CC3)ccc12	-9	23*	-22	2	11	-4	11	0
COC(=O)C1=CN(c2cccc(OCc3ccccc3)c2)C(N)=C(C#N)C1c1ccc(-c2ccccc2)cc1 (configuration not stated)	·	·	0	0	·	·	·	·
N#CC1=C(SCC(=O)NC2CC2)NC(=O)C(C#N)C12CCCCC2 (configuration not stated)	5	-4	13	12	4	-12	·	·
Cc1ccc(CN(C(=O)c2c(F)cccc2F)C2CC(C)(C)NC(C)(C)C2)o1	0	25*	5	5	12	-12	9	3
CC(C)Cc1ccc(C(C)/C=C2/CCC(CN3CCCCC3)C2=O)cc1 (configuration not stated)	·	·	12	4	·	·	·	·
CCCOc1ccc(NC(=O)c2c(-c3ccccc3)noc2C)cc1	-17	-11	2	-3	1	-19	·	·
COc1ccc(/C=C2\CCc3ccccc3C2=O)cc1O	-12	25*	-9	6	4	-7	30*	34*
COc1ccc(C(=O)NCC(=O)OCc2ccc([N+](=O)[O-])cc2)cc1	-7	-3	8	6	19	-19	·	·
COc1ccc(-n2c(SCCC#N)nnc2-c2cc(Cl)ccc2OC)cc1Cl	-8	24*	22	14	6	-26	40*	46*
Cc1ccccc1OCc1nc2ccccc2c(=O)n1/N=C/c1cccc([N+](=O)[O-])c1	-7	-7	15	1	12	2	·	·
SMILES	CHO parental Ca	GPR7 antag	TAAR1 antag	TAAR1 ag	OX1R antag-1	OX1R antag-2	GPR7 antag conf	MCHR1 antag
O=C(c1ccccc1F)N1CCN(c2cccc(C(F)(F)F)c2)CC1	-18	23*	3	3	3	-35	10	7
CCCC(=O)N(CCN(Cc1ccccc1)C(=O)CCC)Cc1ccccc1	-20	31*	12	5	36	-19	43*	31*
CN1CCC(NCCC(c2ccc(F)cc2)c2ccc(Cl)cc2)CC1 (configuration not stated)	·	47*	19	15	·	·	43*	41*
COc1ccccc1NC(=O)COC(=O)/C=C/c1ccc2c(c1)OCO2	-1	33*	-3	0	20	-17	21	16
Oc1ccc(/C=N\Nc2cc(N3CCOCC3)nc(N3CCOCC3)n2)c(O)c1	-8	-1	-9	8	18	-24	·	·
Cc1cccc(CC2SC(N3CCN(c4ccccc4)CC3)=NC2=O)c1 (configuration not stated)	-5	-7	-4	0	7	-9	·	·
NC(=O)c1cccc(-c2coc3c(C(=O)NCc4cccnc4)cccc23)c1	·	·	-6	2	·	·	·	·
COc1ccc(S(=O)(=O)NCc2cccnc2)cc1NC(=O)c1ccccc1C	·	·	-7	5	·	·	·	·
COc1cc(OC)cc(C(=O)Nc2nc(CC(=O)NCCc3ccccc3)cs2)c1	-40	·	33	5	28	-19	·	·
O=C(CSc1nc2ncc(Br)cc2[nH]1)c1ccc([N+](=O)[O-])cc1	9	-8	-2	0	10	4	·	·
O=C(O)/C=C\C(=O)Nc1ccccc1C(=O)N1CCC(O)(c2ccc(Cl)cc2)CC1	·	·	-7	5	·	·	·	·
Cc1ccc(Nc2nc(N)nc(CSc3nc(C)cc(C)n3)n2)cc1	-20	26*	-6	6	38	-34	15	14
CCOC(=O)c1cc2ccccc2n1CCN(CC)CC	-17	31*	-13	23	8	-42	6	6
O=C(O)c1cccc(N2C(=O)c3cc4cccc(Br)c4cc3C2=O)c1	-7	38*	2	2	3	-5	0	11
CC1=C(C#N)C(NC(=O)C(C)(C)C)(C(F)(F)F)C(=O)N1 (configuration not stated)	5	-2	5	22	6	-9	·	·
